# Measured values pooled from the literature.
# Protocols differ between the studies behind these lines.
# Target: Phosphatidylinositol 5-phosphate 4-kinase type-2 beta (PIP4K2B, Homo sapiens, UniProt P78356)
# Sequence (P78356 1-416, as in one of the studies): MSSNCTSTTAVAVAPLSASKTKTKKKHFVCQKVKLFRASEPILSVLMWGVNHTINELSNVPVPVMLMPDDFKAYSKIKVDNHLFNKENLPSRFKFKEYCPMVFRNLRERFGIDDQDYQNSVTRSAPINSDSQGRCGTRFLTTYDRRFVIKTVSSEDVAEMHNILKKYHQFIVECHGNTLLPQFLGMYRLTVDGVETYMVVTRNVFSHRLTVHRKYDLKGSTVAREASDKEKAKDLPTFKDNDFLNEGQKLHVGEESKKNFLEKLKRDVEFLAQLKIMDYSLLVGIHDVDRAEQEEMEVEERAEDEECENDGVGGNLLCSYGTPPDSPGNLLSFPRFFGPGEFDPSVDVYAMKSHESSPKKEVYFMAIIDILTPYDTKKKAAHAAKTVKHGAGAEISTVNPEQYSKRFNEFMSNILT
Structure (SMILES),effect on,method,tested at,remaining binding [%]
C[C@@H]1CCN(c2nccc(-c3cnn4ncccc34)n2)C1,binding,,1 µM,100
CCOCCn1cc(C(=O)Nc2ccc(-n3nc(-c4cccnc4)cc3C(F)(F)F)cn2)ccc1=O,cell-free assay,competition with immobilised ligand,1 µM,68
O=C(c1ccc(Nc2nccc(-c3cc4ccccc4s3)n2)cc1)N1CCC(N2CCCC2)CC1,binding,competition with immobilised ligand,1 µM,11
O=C(N[C@H]1CCCCC/C=C\C2C[C@@]2(C(=O)O)NC(=O)[C@@H]2C[C@@H](Oc3ccncc3)CN2C1=O)OC1CCCC1 (some centres unmarked),binding,competition with immobilised ligand,1 µM,100
O=C(NCCCN1CCOCC1)c1ccc(Nc2ncc(Cl)c(-c3ccc(Cl)s3)n2)cc1,binding,competition with immobilised ligand,1 µM,4.2
Cc1nc(N2CC[C@@H](O)C2)ncc1-c1cc(C(F)(F)F)cc2[nH]ncc12,cell-free assay,competition with immobilised ligand,1 µM,100
COc1cnc(Nc2cccc(S(N)(=O)=O)c2)nc1N1CCN(c2ccccc2)CC1,binding,competition with immobilised ligand,1 µM,100
NS(=O)(=O)c1cc(NC(=O)Cc2ccccc2)ccc1Oc1cccc(Cl)c1,cell-free assay,competition with immobilised ligand,1 µM,89
C=CC(=O)N1CCC(C(=O)NCC(=O)N2CCN(c3nc(-c4cnc(N)nc4C(F)F)nc(N4CCOCC4)n3)CC2)CC1,binding,competition with immobilised ligand,1 µM,99
Cc1c(NC(=O)c2cc(C(N)=O)nc3cc(F)ccc23)c(C(F)(F)F)nn1Cc1ccc(C#N)cc1,cell-free assay,competition with immobilised ligand,1 µM,88
CNC(=O)[C@@H]1CC[C@@H](n2c(-c3ccc4cnccc4c3)nc3ccc(C(=O)NCc4cccc(C(N)=O)c4)cc32)C1,binding,competition with immobilised ligand,1 µM,99
Cc1cnn2ncc(-c3ccnc(N(C)C)n3)c2c1,binding,,1 µM,47
CC(=O)c1c(NS(C)(=O)=O)c2cc(-c3ccc(Cl)cc3)c(-c3ccc(Cl)cc3Cl)nc2n(C)c1=O,cell-free assay,competition with immobilised ligand,1 µM,65
CN(c1nccc(-c2cnn3ncccc23)n1)C1CC1,binding,,1 µM,65
O=C(Nc1c[nH]nc1C(=O)NC1CCNCC1)c1cc(F)cc(F)c1,binding,competition with immobilised ligand,1 µM,88
CN(C)c1ncc(F)c(-c2cnn3ncccc23)n1,binding,,1 µM,100
Cc1cnc(Nc2ccc(C(=O)N3CCC(N4CCCC4)CC3)cc2)nc1-c1cc2ccccc2s1,binding,competition with immobilised ligand,1 µM,8.8
N[C@H]1CCN(c2nccc(-c3cnn4ncccc34)n2)C1,binding,,1 µM,100
COc1ccc2c(c1)O[C@H](c1ccc(OC)c(OC)c1)C[C@@H]2NC(=O)C1(c2ccc3c(c2)OC(F)(F)O3)CC1,cell-free assay,competition with immobilised ligand,1 µM,80
CN(C)c1nccc(-c2cnc3ncccn23)n1,binding,,1 µM,100
c1cncc(-c2cccc(Nc3nccc(NC4CCCCC4)n3)c2)c1,binding,competition with immobilised ligand,10 µM,27
COc1ccnn2ncc(-c3ccnc(N(C)C)n3)c12,binding,,1 µM,100
COc1ncc2cc3ccccc3nc2c1C#N,cell-free assay,competition with immobilised ligand,5 µM,100
